Source: ChEMBL document CHEMBL3525985, “Regiospecificity and stereospecificity of human UDP-glucuronosyltransferases in the glucuronidation of estriol, 16-epiestriol, 17-epiestriol, and 13-epiestradiol” (Drug Metab Dispos, 2013)

Tests used:
Format in all cases: ADME
[1] = biological target: T1, UDP-glucuronosyltransferase 2B4 (Homo sapiens, UniProt P06133); test: Drug metabolism assessed as recombinant human C-terminal His-tagged UGT2B4-mediated estriol-16-glucuronide formation after 15 to 60 mins by Michaelis-Menten equation analysis in presence of UDPGA; conditions: recombinant enzyme
T1 sequence (P06133 whole entry): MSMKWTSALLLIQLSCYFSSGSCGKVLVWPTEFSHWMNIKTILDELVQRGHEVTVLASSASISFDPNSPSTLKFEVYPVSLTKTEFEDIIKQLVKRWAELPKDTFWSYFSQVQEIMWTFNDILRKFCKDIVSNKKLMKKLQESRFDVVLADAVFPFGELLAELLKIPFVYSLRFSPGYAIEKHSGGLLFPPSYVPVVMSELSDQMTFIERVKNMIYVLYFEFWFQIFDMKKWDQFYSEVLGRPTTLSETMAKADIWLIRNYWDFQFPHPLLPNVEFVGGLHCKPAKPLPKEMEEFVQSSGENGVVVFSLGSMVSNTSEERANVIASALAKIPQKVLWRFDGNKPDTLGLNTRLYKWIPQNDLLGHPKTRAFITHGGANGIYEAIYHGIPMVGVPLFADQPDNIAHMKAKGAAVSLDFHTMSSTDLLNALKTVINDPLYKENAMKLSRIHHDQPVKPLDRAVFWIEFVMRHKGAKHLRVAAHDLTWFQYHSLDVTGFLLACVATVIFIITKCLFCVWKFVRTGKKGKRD

[2] = biological target: T2, UDP-glucuronosyltransferase 1A4 (Homo sapiens, UniProt P22310); test: Drug metabolism assessed as recombinant human C-terminal His-tagged UGT1A4-mediated estriol-16-glucuronide formation after 15 to 60 mins by Michaelis-Menten equation analysis in presence of UDPGA; conditions: recombinant enzyme
T2 sequence (P22310 whole entry): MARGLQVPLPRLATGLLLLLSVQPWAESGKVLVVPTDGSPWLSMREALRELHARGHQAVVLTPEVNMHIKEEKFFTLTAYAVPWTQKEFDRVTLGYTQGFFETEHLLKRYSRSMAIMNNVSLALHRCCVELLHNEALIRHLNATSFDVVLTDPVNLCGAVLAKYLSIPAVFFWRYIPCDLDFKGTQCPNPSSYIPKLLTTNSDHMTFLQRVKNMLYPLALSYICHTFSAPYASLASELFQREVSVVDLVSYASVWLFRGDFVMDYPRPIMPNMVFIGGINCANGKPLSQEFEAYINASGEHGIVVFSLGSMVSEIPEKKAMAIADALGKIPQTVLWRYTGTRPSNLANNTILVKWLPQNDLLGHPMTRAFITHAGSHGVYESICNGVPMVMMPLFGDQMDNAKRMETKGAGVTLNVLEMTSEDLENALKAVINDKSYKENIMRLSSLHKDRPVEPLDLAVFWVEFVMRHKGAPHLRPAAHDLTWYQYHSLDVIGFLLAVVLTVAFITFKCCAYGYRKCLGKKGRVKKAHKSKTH

[3] = test system: Liver microsome; test: Drug metabolism in human liver microsomes assessed as estriol-16-glucuronide formation after 15 to 60 mins by Michaelis-Menten equation analysis in presence of UDPGA
Procedure, shortened: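 Pooled human liver microsomes (30 donors), 0.5 or 10 µg, with alamethicin at 5% of total protein. Incubated with 50 mM phosphate pH 7.4, 10 mM MgCl₂, 5 mM UDPGA and 10% DMSO for 15–60 min at 37°C. Each glucuronide regioisomer quantified by HPLC, in triplicate, with substrate consumption at or below 10%.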

[4] = biological target: T3, UDP-glucuronosyltransferase 2A1 (Homo sapiens, UniProt P0DTE4); test: Drug metabolism assessed as recombinant human C-terminal His-tagged UGT2A1-mediated 16-epiestriol-16-glucuronide formation after 15 to 60 mins by Michaelis-Menten equation analysis in presence of UDPGA; conditions: recombinant enzyme
T3 sequence (P0DTE4 whole entry): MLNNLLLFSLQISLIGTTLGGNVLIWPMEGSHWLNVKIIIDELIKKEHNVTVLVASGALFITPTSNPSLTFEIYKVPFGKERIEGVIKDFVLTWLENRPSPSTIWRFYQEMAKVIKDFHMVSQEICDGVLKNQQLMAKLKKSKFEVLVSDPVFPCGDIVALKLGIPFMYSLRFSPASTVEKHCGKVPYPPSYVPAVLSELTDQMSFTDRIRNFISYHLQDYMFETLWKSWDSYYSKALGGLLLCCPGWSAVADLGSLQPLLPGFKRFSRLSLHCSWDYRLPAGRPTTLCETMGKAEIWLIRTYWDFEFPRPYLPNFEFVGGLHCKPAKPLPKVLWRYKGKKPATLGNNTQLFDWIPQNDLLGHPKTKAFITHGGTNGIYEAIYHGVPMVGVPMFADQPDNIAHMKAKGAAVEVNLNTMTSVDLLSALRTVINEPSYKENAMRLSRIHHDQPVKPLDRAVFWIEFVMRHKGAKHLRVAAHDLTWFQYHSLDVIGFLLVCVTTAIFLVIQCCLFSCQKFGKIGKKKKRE

[5] = biological target: T1, UDP-glucuronosyltransferase 2B4; test: Drug metabolism assessed as recombinant human C-terminal His-tagged UGT2B4-mediated 16-epiestriol-16-glucuronide formation after 15 to 60 mins by Michaelis-Menten equation analysis in presence of UDPGA; conditions: recombinant enzyme
[6] = biological target: T4, UDP-glucuronosyltransferase 2B15 (Homo sapiens, UniProt P54855); test: Drug metabolism assessed as recombinant human C-terminal […]-mediated 17-epiestriol-3-glucuronide formation at 200 uM after 15 to 60 mins by HPLC analysis in presence of UDPGA; conditions: recombinant enzyme
T4 sequence (P54855 whole entry): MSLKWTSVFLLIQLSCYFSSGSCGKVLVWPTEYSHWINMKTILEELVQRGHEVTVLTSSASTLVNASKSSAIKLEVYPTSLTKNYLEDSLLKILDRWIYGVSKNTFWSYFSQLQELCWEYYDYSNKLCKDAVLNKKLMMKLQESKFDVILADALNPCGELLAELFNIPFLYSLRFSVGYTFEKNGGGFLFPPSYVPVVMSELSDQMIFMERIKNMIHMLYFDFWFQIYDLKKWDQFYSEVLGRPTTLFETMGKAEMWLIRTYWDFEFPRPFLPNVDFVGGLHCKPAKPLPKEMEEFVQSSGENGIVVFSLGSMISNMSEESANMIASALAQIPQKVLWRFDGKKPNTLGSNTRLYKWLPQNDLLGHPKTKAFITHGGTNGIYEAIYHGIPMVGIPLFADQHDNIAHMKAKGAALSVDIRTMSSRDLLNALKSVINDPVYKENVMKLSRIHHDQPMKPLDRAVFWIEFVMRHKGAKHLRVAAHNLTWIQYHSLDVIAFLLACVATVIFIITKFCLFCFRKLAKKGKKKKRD

Structure (SMILES): C[C@]12CC[C@@H]3c4ccc(O)cc4CC[C@H]3[C@@H]1C[C@@H](O)[C@@H]2O [ESTRIOL]
- Drug metabolism [1]: 4 pmol/min/mg
- Drug metabolism [2]: 4 pmol/min/mg
- Km [3]: 13 µM
- Vmax [3]: 4347 pmol/min/mg

Structure (SMILES): C[C@]12CC[C@@H]3c4ccc(O)cc4CC[C@H]3[C@@H]1C[C@H](O)[C@@H]2O [EPIESTRIOL]
- Drug metabolism [4]: 260 pmol/min/mg
- Drug metabolism [5]: 5 pmol/min/mg

Structure (SMILES): C[C@]12CC[C@@H]3c4ccc(O)cc4CC[C@H]3[C@@H]1C[C@@H](O)[C@H]2O
- Drug metabolism [6]: metabolite_detected
